From ChEMBL document CHEMBL1124575, “Water-soluble third generation antitumor platinum complexes, [2,2-bis (aminomethyl)-1,3-propanediol-N,N']-[1,1-cyclobutanedicarboxylato (2-)-O,O']platinum(II) and [1,1-cyclobutanedicarboxylato(2-)-O,O'] [tetrahydro-4H-pyran-4,4-dimethanamine-N,N']platinum(II)” (J Med Chem, 1989)
Calls of active or inactive are those of the source. The rule behind the calls is not given here.

Columns and labels:
[1] = Solubility in water; format: physicochemical; conditions: buffer
B16 [2] = assay: Antitumor activity against murine tumor cells B16 in C57BC mice administered 12.5 mg/Kg intraperitoneally on days 1-9 relative to tumor inoculation; format: functional; conditions: Mus musculus
Summary of the method: (§1)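 B16 melanoma in C57BC/6 mice, propagated per National Cancer Institute protocols. Drug given ip daily on days 1-9 after tumor inoculation, with observation for 60 days. Read-out is % increase in life span (ILS) over controls. ILS >25% counts as active. Treatment cutting ILS or body weight by >15% versus controls is rated toxic.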

P388 [3] = assay: Antitumor activity against murine tumor cells, P388 in BDF1 mice administered 100 mg/kg intraperitoneally on days 1,5, and 9 relative to tumor inoculation; format: functional, organism-based; parameters: dose 100 mg/kg; conditions: Mus musculus, at 100 mg/kg
Summary of the method: (§2)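 L1210, cisplatin-resistant L1210 and P388 leukemias implanted in BDF1 mice and maintained per National Cancer Institute protocols. Drug given ip on days 1, 5 and 9 after inoculation, with 30-day observation. The end point is % ILS versus controls, with >25% needed for activity. Reduction of ILS or body weight by >15% is rated toxic.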

MX1 [4] = assay: Percent tumor weight inhibition (TWI) in athymic mice at an optimal dose of 50 mg/kg in breast MX-1 cells; format: functional, organism-based; parameters: dose 50 mg/kg; conditions: Mus musculus
Colon 26 [5] = assay: Antitumor activity against murine tumor cells Colon 26 in BALB / C mice administered 50 mg/Kg intraperitoneally on days 1,5, and 9 relative to tumor inoculation; format: functional, cell-based; conditions: Mus musculus
Summary of the method: (§3)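 Colon 26 carcinoma grown in Balb/C mice following National Cancer Institute protocols. Intraperitoneal dosing on days 1, 5 and 9 after tumor inoculation, with survival followed for 30 days. Activity is scored as % ILS over control mice, and ILS >25% is required. Toxicity is a >15% drop in ILS or body weight versus controls.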

L1210 [6] = assay: Antitumor activity against murine tumor cells L1210 cisplatin resistant leukemia in BDF1 mice administered mg/Kg intraperitoneally on days 1,5, and 9 relative to tumor inoculation; Inactive; format: functional; conditions: Mus musculus; summary of the method: as §2
L1210 [7] = assay: Antitumor activity against murine tumor cells L1210 in BDF1 mice administered 100 mg/kg intraperitoneally on days 1,5, and 9 relative to tumor inoculation; format: functional, organism-based; parameters: dose 100 mg/kg; conditions: Mus musculus, at 100 mg/kg; summary of the method: as §2
Mus musculus [8] = assay: Percent tumor weight inhibition (TWI) in athymic mice at an optimal dose of 50 mg/kg in […] cells; format: functional, organism-based; parameters: dose 50 mg/kg
P388 [9] = assay: Antitumor activity against murine tumor cells, P388 in BDF1 mice administered 6.2 mg/Kg intraperitoneally on days 1,5, and 9 relative to tumor inoculation; format: functional; conditions: Mus musculus; summary of the method: as §2
B16 [10] = assay: Antitumor activity against murine tumor cells B16 in C57BC mice administered 1.5 mg/Kg intraperitoneally on days 1-9 relative to tumor inoculation; format: functional; conditions: Mus musculus; summary of the method: as §1
P388 [11] = assay: Antitumor activity against murine tumor cells, P388 in BDF1 mice administered 3.2 mg/Kg intraperitoneally on days 1,5, and 9 relative to tumor inoculation; format: functional; conditions: Mus musculus; summary of the method: as §2
Colon 26 [12] = assay: Antitumor activity against murine tumor cells Colon 26 in BALB / C mice administered 0.8 mg/Kg intraperitoneally on days 1,5, and 9 relative to tumor inoculation; format: functional; conditions: Mus musculus; summary of the method: as §3
Colon 26 [13] = assay: Antitumor activity against murine tumor cells Colon 26 in BALB / C mice administered 3.1 mg/Kg intraperitoneally on days 1,5, and 9 relative to tumor inoculation; format: functional; conditions: Mus musculus; summary of the method: as §3
L1210 [14] = assay: Antitumor activity against murine tumor cells L1210 in BDF1 mice administered 3.1 mg/kg intraperitoneally on days 1,5, and 9 relative to tumor inoculation; format: functional, organism-based; parameters: dose 3.1 mg/kg; conditions: Mus musculus, at 3.1 mg/kg; summary of the method: as §2
M5076 = assay: Antitumor activity against murine tumor cells M5076 in BDF1 mice administered 3 mg/Kg intraperitoneally on days 1,5, and 9 relative to tumor inoculation; format: functional; conditions: Mus musculus
B16 [15] = assay: Antitumor activity against murine tumor cells B16 in C57BC mice administered 6 mg/kg intraperitoneally on days 1-9 relative to tumor inoculation; format: functional, organism-based; parameters: dose 6 mg/kg; conditions: Mus musculus, at 6 mg/kg; summary of the method: as §1
L1210 [16] = assay: Antitumor activity against murine tumor cells L1210 in BDF1 mice administered 1.5 mg/kg intraperitoneally on days 1,5, and 9 relative to tumor inoculation; format: functional, organism-based; parameters: dose 1.5 mg/kg; conditions: Mus musculus, at 1.5 mg/kg; summary of the method: as §2
B16 [17] = assay: Antitumor activity against murine tumor cells B16 in C57BC mice administered 0.2 mg/Kg intraperitoneally on days 1-9 relative to tumor inoculation; format: functional; conditions: Mus musculus; summary of the method: as §1
B16 [18] = assay: Antitumor activity against murine tumor cells B16 in C57BC mice administered 0.4 mg/Kg intraperitoneally on days 1-9 relative to tumor inoculation; format: functional; conditions: Mus musculus; summary of the method: as §1
L1210 [19] = assay: Antitumor activity against murine tumor cells L1210 in BDF1 mice administered 6.2 mg/kg intraperitoneally on days 1,5, and 9 relative to tumor inoculation; format: functional, organism-based; parameters: dose 6.2 mg/kg; conditions: Mus musculus, at 6.2 mg/kg; summary of the method: as §2
MX1 [20] = assay: Percent tumor weight inhibition (TWI) in athymic mice at an optimal dose of 3 mg/kg in breast MX-1 cells; format: functional, organism-based; parameters: dose 3 mg/kg; conditions: Mus musculus
Mus musculus [21] = assay: Percent tumor weight inhibition (TWI) in athymic mice at an optimal dose of 3 mg/kg in […] cells; format: functional, organism-based; parameters: dose 3 mg/kg
P388 [22] = assay: Antitumor activity against murine tumor cells, P388 in BDF1 mice administered 3 mg/kg intraperitoneally on days 1,5, and 9 relative to tumor inoculation; format: functional, organism-based; parameters: dose 3 mg/kg; conditions: Mus musculus, at 3 mg/kg; summary of the method: as §2
B16 [23] = assay: Antitumor activity against murine tumor cells B16 in C57BC mice administered 0.4 mg/kg intraperitoneally on days 1-9 relative to tumor inoculation; format: functional, organism-based; parameters: dose 0.4 mg/kg; conditions: Mus musculus, at 0.4 mg/kg; summary of the method: as §1
Colon 26 [24] = assay: Antitumor activity against murine tumor cells Colon 26 in BALB / C mice administered 1 mg/Kg intraperitoneally on days 1,5, and 9 relative to tumor inoculation; format: functional; conditions: Mus musculus; summary of the method: as §3
L1210 [25] = assay: Antitumor activity against murine tumor cells L1210 cisplatin resistant leukemia in BDF1 mice administered mg/Kg intraperitoneally on days 1,5, and 9 relative to tumor inoculation; In active; format: functional; conditions: Mus musculus; summary of the method: as §2

With “cis-Diamminedichloroplatinum (II) complex [listing 1 of 3 here]” the S [1] was 0.3 mg/mL.
With CARBOPLATIN the Increase (B16 [2]) was 43%, the Increase (P388 [3]) was 144% and the TWI (MX1 [4]) was 90%. For the same substance, the Increase (Colon 26 [5]) was 85%, the Increase (L1210 [6]) was “inactive” and the Increase (L1210 [7]) was 35%. It also gave a TWI (Mus musculus [8]) of 200%.
For “cis-Diamminedichloroplatinum (II) complex [listing 2 of 3 here]”, the Increase (P388 [9]) was 136%, the Increase (B16 [10]) was 36% and the Increase (P388 [11]) was 173%. It also gave an Increase (Colon 26 [12]) of 39%, an Increase (Colon 26 [13]) of 59% and an Increase (L1210 [14]) of 39%. It also gave an Increase (M5076) of 128%, an Increase (B16 [15]) of 53% and an Increase (L1210 [16]) of 38%. For the same substance, the Increase (B16 [17]) was 43%, the Increase (B16 [18]) was 43% and the Increase (L1210 [19]) was 50%.
Substance CISPLATIN has a TWI (MX1 [20]) of 86%, a TWI (Mus musculus [21]) of 200% and an Increase (P388 [22]) of 140%. The Increase (B16 [23]) was 36%, the Increase (Colon 26 [24]) was 47% and the Increase (L1210 [25]) was “inactive”. For the same substance, the Increase (L1210 [19]) was 96%.
“cis-Diamminedichloroplatinum (II) complex [listing 3 of 3 here]” gave an S [1] of 1 mg/mL.
